Active and inactive are the calls of the source. The calls are words filed in the database; no cut-off is given here.
Tests used:
[1] = system: Mus musculus; test: (§1) Antiinflammatory activity in antibiotic resistant Candida albicans clinical isolate 08030809 induced mouse vaginitis model assessed as reduction in microabscess number in vaginal tissue at 50 ug administered as intravaginal instillation measured after 16 days by hematoxylin-eosin staining based microscopic method; assay type: functional, organism-based; settings: Vagina
Summary of the method: (§2)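 Mice given weekly subcutaneous estradiol valerate (0.5 mg in 0.1 mL vegetable oil) 72 h before infection. Infected intravaginally with 20 µL of 10^7 CFU/mL C. albicans 08030809. Intravaginal instillation of 20 µL daily for 16 days. Vaginal canals excised after lavage, formalin-fixed, paraffin-embedded, HE-stained. Microabscesses counted per high-power field over 6 fields per section, three independent experiments.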

[2] = system: Candida albicans; test: Effect on cell morphology in antibiotic resistant Candida albicans clinical isolate 08030809 assessed as cell membrane perforation at MIC to 2.5 times MIC after 30 mins by scanning electron microscopy; assay type: functional, organism-based
Summary of the method: (§3)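 Exponential-phase C. albicans 08030809 was washed in PBS and resuspended in Sabouraud medium. Cells were treated 30 min at 37°C alongside a vehicle control. They were then fixed in 2.5% glutaraldehyde (4°C, 2 h) and 1% osmium tetroxide, dehydrated through graded ethanol, freeze-dried from tert-butanol, gold-coated and imaged by SEM. Images are typical of three experiments.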

[3] = system: Candida albicans; test: Antimicrobial activity against antibiotic resistant Candida albicans clinical isolate 08030809 assessed as clone count at 10 times MIC after 1 hr by colony counting assay (reference value: 228 +/- 23 CFU); assay type: functional
[4] = system: Candida albicans; test: Antimicrobial activity against antibiotic resistant Candida albicans clinical isolate 08022710 after 16 hrs by broth dilution method; assay type: functional; settings: isolate 08022710, 16 h
Summary of the method: (§4)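 Broth microdilution in Sabouraud liquid medium. Samples are stocks in 0.9% NaCl, 10 µL added to 90 µL broth plus 100 µL of 2 × 10^5 CFU/mL yeast suspension. Incubated 16 h at 28°C, growth read by A600. MIC is the lowest concentration completely inhibiting growth; mean of three independent experiments.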

[5] = system: Candida albicans; test: Antimicrobial activity against antibiotic resistant Candida albicans clinical isolate 08030809 assessed as clone count at MIC after 6 hrs by colony counting assay (reference value: 14536 +/- 2467 CFU); assay type: functional
[6] = system: Candida albicans; test: Antimicrobial activity against antibiotic resistant Candida albicans clinical isolate 08032710 compound treated in PBS solution measured after 36 hrs by disc diffusion method; assay type: functional; settings: isolate 08032710, 36 h
Summary of the method: (§5)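 Salt-tolerance test: peptide at 2 mg/mL was prepared in sterile ddH2O, in 150 mM NaCl, or in PBS (150 mM NaCl, 2.7 mM KCl, 1.5 mM KH2PO4, 8 mM K2HPO4, pH 7.2). Anti-C. albicans activity was then assessed by inhibition zone on Sabouraud medium with 0.7% agar.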

[7] = system: Mus musculus; test: as §1, with “as” for “as reduction in”, “on day 6” for “after 16 days”, “method (reference value: 61)” for “method”; assay type: functional, Vagina; summary of the method: as §2
[8] = system: Mus musculus; test: Antiinflammatory activity in antibiotic resistant Candida albicans clinical isolate 08030809 induced mouse vaginitis model assessed as reduction in IL-1beta secretion in vaginal tissue at 50 ug administered as intravaginal instillation measured on day 10 by ELISA; assay type: functional, Vagina
Summary of the method: (§6)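 Same estradiol-primed mouse model, infected intravaginally with C. albicans 08030809 and treated by intravaginal instillation (20 µL/mouse). Vaginal canals excised on day 10 of treatment and homogenised in 0.9% NaCl. Supernatant taken after 2,000 g for 15 min. TNF-α, IL-6, IL-1β and IL-10 measured by ELISA. Mean ± SE of three independent experiments; unpaired t-test versus vehicle.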

[9] = system: Candida albicans; test: Antimicrobial activity against antibiotic resistant Candida albicans clinical isolate 08030102 after 16 hrs by broth dilution method; assay type: functional; settings: isolate 08030102, 16 h; summary of the method: as §4
[10] = system: Candida albicans; test: Antimicrobial activity against antibiotic resistant Candida albicans clinical isolate 08030809 assessed as clone count at MIC after 24 hrs by colony counting assay (Rvb > 10^5 CFU); assay type: functional
[11] = system: Candida albicans; test: Antimicrobial activity against antibiotic resistant Candida albicans clinical isolate 08030809 assessed as clone count at 10 times MIC after 12 hrs by colony counting assay (reference value: 54153 +/- 8769 CFU); assay type: functional
[12] = system: Candida albicans; test: Antimicrobial activity against antibiotic resistant Candida albicans clinical isolate 08032710 compound treated in double distilled water measured after 36 hrs by disc diffusion method; assay type: functional; settings: isolate 08032710, 36 h; summary of the method: as §5
[13] = system: Mus musculus; test: Antiinflammatory activity in antibiotic resistant Candida albicans clinical isolate 08030809 induced mouse vaginitis model assessed as reduction in TNF-alpha secretion in vaginal tissue at 20 ug administered as intravaginal instillation measured on day 10 by ELISA; assay type: functional, Vagina; summary of the method: as §6
[14] = system: Candida albicans; test: Antimicrobial activity against antibiotic resistant Candida albicans after 6 hrs by disc diffusion method in presence of human plasma; assay type: functional, organism-based
Summary of the method: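 Peptide mixed with human plasma (final concentration 100 µM) at 37°C for up to 24 h. 10 µL aliquots were applied to C. albicans in Sabouraud medium with 0.7% agar. Inhibition zone diameters were read after 36 h.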

[15] = system: Candida albicans; test: Effect on cell morphology in antibiotic resistant Candida albicans clinical isolate 08030809 assessed as cell swelling at MIC to 2.5 times MIC after 30 mins by scanning electron microscopy; assay type: functional, organism-based; summary of the method: as §3
[16] = system: Bacillus subtilis; test: Antimicrobial activity against Bacillus subtilis assessed as inhibition of […] growth after 16 hrs by broth dilution method; assay type: functional
Summary of the method: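 Broth dilution in LB broth; 100 µL of 2 × 10^5 CFU/mL bacterial suspension plus 10 µL sample (stock series in 0.9% NaCl) in 90 µL broth, 37°C for 16 h. Growth read as A600; MIC is the lowest concentration completely inhibiting growth. Mean of three independent experiments run in duplicate.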

[17] = system: Candida albicans; test: Antimicrobial activity against antibiotic resistant Candida albicans clinical isolate 08030809 assessed as clone count at 5 times MIC after 1 hr by colony counting assay (reference value: 228 +/- 23 CFU); assay type: functional
[18] = system: Candida albicans; test: Antimicrobial activity against antibiotic resistant Candida albicans clinical isolate 08030809 assessed as clone count at 5 times MIC after 12 hrs by colony counting assay (reference value: 54153 +/- 8769 CFU); assay type: functional
[19] = system: Mus musculus; test: Antiinflammatory activity in antibiotic resistant Candida albicans clinical isolate 08030809 induced mouse vaginitis model assessed as reduction in IL-1beta secretion in vaginal tissue at 20 ug administered as intravaginal instillation measured on day 10 by ELISA; assay type: functional, Vagina; summary of the method: as §6
[20] = system: Candida albicans; test: Antimicrobial activity against antibiotic resistant Candida albicans clinical isolate 08030809 in mouse vaginitis model assessed as decrease in colony count in lavage liquid of vagina at 20 ug administered as intravaginal instillation measured on day 6; assay type: functional
[21] = system: Candida albicans; test: Antimicrobial activity against antibiotic resistant Candida albicans clinical isolate 08030809 assessed as clone count at 5 times MIC after 3 hrs by colony counting assay (reference value: 3687 +/- 543 CFU); assay type: functional
[22] = system: Candida albicans; test: Antimicrobial activity against antibiotic resistant Candida albicans clinical isolate 08032821 compound treated in double distilled water measured after 36 hrs by disc diffusion method; assay type: functional; settings: isolate 08032821, 36 h; summary of the method: as §5
[23] = system: Candida albicans; test: Antimicrobial activity against antibiotic resistant Candida albicans clinical isolate 08030809 compound treated in PBS solution measured after 36 hrs by disc diffusion method; assay type: functional; settings: isolate 08030809, 36 h; summary of the method: as §5

H-VKRWKKWRWKWKKWV-NH2
Activity [1]: Active | Activity [2]: Active | Activity [3]: 0 CFU | MIC [4]: 4.69 mg/L | Activity [5]: 0 CFU | MIC [6]: 2.79 mg/L | Activity [7]: 7 | inhibition (INH) [8]: 63% | MIC [9]: 3.13 mg/L | Activity [10]: 0 CFU | Activity [11]: 0 CFU | MIC [12]: 2.79 mg/L | inhibition (INH) [13]: 32% | Activity [14]: Active | Activity [15]: Active | MIC [16]: 1.17 mg/L | Activity [17]: 0 CFU | Activity [18]: 0 CFU | inhibition (INH) [19]: 44% | inhibition (INH) [20]: 22% | Activity [21]: 0 CFU | MIC [22]: 2.65 mg/L | MIC [23]: 1.4 mg/L

From ChEMBL document CHEMBL3779860, “A Designed Tryptophan- and Lysine/Arginine-Rich Antimicrobial Peptide with Therapeutic Potential for Clinical Antibiotic-Resistant Candida albicans Vaginitis” (J Med Chem, 2016)
